Reference: ChEMBL document CHEMBL4665779, “Novel 2-Substituted 3-Hydroxy-1,6-dimethylpyridin-4(1H)-ones as Dual-Acting Biofilm Inhibitors of Pseudomonas aeruginosa” (J Med Chem, 2020)
Active and inactive are the calls of the source. The calls are words filed in the database; no cut-off is given here.

Experiments:
Pseudomonas aeruginosa [1] = test: Inhibition of biofilm formation in multidrug resistant Pseudomonas aeruginosa FB at 1.25 uM relative to control; type: functional
[2] = Metal chelating activity assessed as negative logarithm of total free ferric ion concentration in a solution at 60 uM measured after 48 hrs in presence of CP645 probe and Fe-NTA by fluorescence spectrophotometry analysis
Pseudomonas aeruginosa [3] = test: Antibiofilm activity against Pseudomonas aeruginosa PAO1 harboring sigma factor-Pvds mutant assessed as inhibition of biofilm formation at 20 uM relative to control; type: functional
[4] = biological target: T1, Anthranilate--CoA ligase (Pseudomonas aeruginosa (strain ATCC 15692 / DSM 22644 / CIP 104116 /JCM 14847 / LMG 12228 / 1C / PRS 101 / PAO1)) (UniProt Q9I4X3); test: Inhibition of pqsA fluorescence in Pseudomonas aeruginosa PAO1 transfected with GFP by measuring fluorescence intensity every 15 mins for 12 hrs by microtiter plate reader assay; conditions: dose microM 1.25-20, time 12.0 hrs
T1 sequence (whole entry): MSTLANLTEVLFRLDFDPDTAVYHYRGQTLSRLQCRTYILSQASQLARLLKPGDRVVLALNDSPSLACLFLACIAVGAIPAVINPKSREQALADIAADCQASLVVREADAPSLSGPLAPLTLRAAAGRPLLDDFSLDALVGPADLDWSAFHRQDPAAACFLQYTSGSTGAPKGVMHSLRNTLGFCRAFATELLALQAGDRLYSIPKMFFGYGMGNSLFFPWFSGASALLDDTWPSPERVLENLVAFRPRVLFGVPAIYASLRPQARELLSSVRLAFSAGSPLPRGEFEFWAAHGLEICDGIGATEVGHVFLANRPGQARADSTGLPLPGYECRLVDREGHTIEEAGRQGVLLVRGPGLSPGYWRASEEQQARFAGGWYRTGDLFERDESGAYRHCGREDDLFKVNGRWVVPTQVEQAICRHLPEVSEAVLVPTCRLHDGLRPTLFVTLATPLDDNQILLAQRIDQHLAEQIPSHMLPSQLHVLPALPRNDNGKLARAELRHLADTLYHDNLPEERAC
In short: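 PAO1-gfp, PAO1-lasB-gfp, PAO1-rhlA-gfp or PAO1-pqsA-gfp reporters were grown overnight in LB, then diluted in ABTGC medium to OD600 0.02, with compound at 1.25–20 μM. Controls were 0.1% DMSO and a blank. OD600 and GFP fluorescence (ex 485/em 535 nm) were read every 15 min for at least 12 h at 37 °C; triplicate.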

Pseudomonas aeruginosa [5] = test: Inhibition of biofilm formation in multidrug resistant Pseudomonas aeruginosa 1167 at 2.5 uM relative to control; type: functional
Pseudomonas aeruginosa [6] = test: Inhibition of biofilm formation in multidrug resistant Pseudomonas aeruginosa 1121 at 2.5 uM relative to control; type: functional
[7] = test system: Pseudomonas aeruginosa PAO1; test: Induction of iron chelation in Pseudomonas aeruginosa PAO1 assessed as increase in iron deficiency by measuring change in total ferric ion concentration at 1.25 uM by inductively coupled plasma mass spectrometry (reference value: 1.91 +/- 0.8 uM)
In short: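 PAO1 (OD600 0.05) was diluted 1:100 into ABTGC medium and grown 24 h at 37 °C with shaking, with compound; DFP at 20 μM was the reference. Pellets were washed twice in HEPES and lysed with lysozyme in 50 mM HEPES plus sonication for 30 min. Lysates were digested with 1 M nitric acid, centrifuged, and analysed by ICP-MS. Mean ± SD, triplicate.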

Pseudomonas aeruginosa [8] = test: Antibacterial activity against Pseudomonas aeruginosa infected in African green monkey Vero cells assessed as increase in cell survival pretreated for 24 hrs followed by cell addition and measured 4 hrs post-infection by MTT assay; type: functional, organism-based; conditions: dose microM 1.25-20, time 28.0 hrs
In short: (§1)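 P. aeruginosa cultures were grown with 0, 1.25, 2.5, 5, 10 or 20 μM compound for 24 h at 37 °C with shaking. Washed cells (in DMEM) were infected at MOI 100 for 4 h. Bacteria were then killed with 500 μg/mL gentamycin for 2 h, and cells were given 500 μg/mL MTT for 16 h. Formazan was dissolved in DMSO and read at 570 nm.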

[9] = test system: Pseudomonas aeruginosa PAO1; test: Induction of iron chelation in Pseudomonas aeruginosa PAO1 assessed as increase in intracellular pyochelin level at 1.25 to 20 uM in presence of 50 uM FeCl3 by fluorescence microplate reader assay; type: cell-based; conditions: dose microM 1.25-20
In short: (§2)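 PAO1 overnight LB culture was diluted in ABTGC medium to OD600 0.02 ([…]), with compound at 0–20 μM, in medium containing 10 or 50 μM FeCl3. Plates were kept at 37 °C in a plate reader recording OD600, pyoverdine fluorescence (ex 400/em 447 nm) and pyochelin fluorescence (ex 350/em 430 nm). Triplicate.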

[10] = test system: Pseudomonas aeruginosa PAO1; test: Induction of iron chelation in Pseudomonas aeruginosa PAO1 assessed as increase in iron deficiency by measuring change in total ferric ion concentration at 20 uM by inductively coupled plasma mass spectrometry (reference value: 1.91 +/- 0.8 uM)
Pseudomonas aeruginosa [11] = test: Inhibition of biofilm formation in multidrug resistant Pseudomonas aeruginosa 1129 at 5 uM relative to control; type: functional
Pseudomonas aeruginosa [12] = test: Inhibition of biofilm formation in multidrug resistant Pseudomonas aeruginosa 1129 at 1.25 uM relative to control; type: functional
Pseudomonas aeruginosa [13] = test: Antibiofilm activity against Pseudomonas aeruginosa PAO1 assessed as inhibition of biofilm formation after 18 hrs by crystal violet staining based assay; type: functional, organism-based; conditions: PAO1, 18 h
Pseudomonas aeruginosa [14] = test: Antibacterial activity against Pseudomonas aeruginosa infected in human L02 assessed as increase in cell survival pretreated for 24 hrs followed by cell addition and measured 4 hrs post-infection by MTT assay; type: functional, organism-based; conditions: dose microM 1.25-20, time 28.0 hrs; in short: as §1
[15] = test system: Pseudomonas aeruginosa PAO1; test: Induction of iron chelation in Pseudomonas aeruginosa PAO1 assessed as increase in intracellular pyoverdin level in presence of 10 uM FeCl3 by fluorescence microplate reader assay; type: cell-based; conditions: dose microM 1.25-20; in short: as §2
Pseudomonas aeruginosa [16] = test: Inhibition of swimming motility of Pseudomonas aeruginosa PAO1 measured after 16 hrs; type: functional, organism-based; conditions: dose microM 1.25-20, time 16.0 hrs
In short: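 Compound (0–20 μM) was included in LB plates with 0.3% agar, 0.5% casamino acids and 0.5% glucose. Plates were dried 1 h, then 1 μL PAO1 (OD600 1) was placed at the plate bottom. Incubation was 16 h at 37 °C; three independent experiments.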

Pseudomonas aeruginosa [17] = test: Inhibition of biofilm formation in multidrug resistant Pseudomonas aeruginosa 1129 at 2.5 uM relative to control; type: functional

CCCCCCC(=O)NCc1c(O)c(=O)cc(C)n1C
inhibition at 1.25 µM (Pseudomonas aeruginosa [1]): -5.12%
pFe3+ [2]: 22
inhibition at 20 µM (Pseudomonas aeruginosa [3]): 20%
inhibition [4]: Dose-dependent effect
inhibition at 2.5 µM (Pseudomonas aeruginosa [5]): 34.6%
inhibition at 2.5 µM (Pseudomonas aeruginosa [6]): 7.68%
Activity [7]: 1.55 µM
Activity (Pseudomonas aeruginosa [8]): Dose-dependent effect
Activity [9]: inactive
Activity [10]: 0.88 µM
inhibition at 5 µM (Pseudomonas aeruginosa [11]): 30.6%
inhibition at 1.25 µM (Pseudomonas aeruginosa [12]): 12.7%
IC50 (Pseudomonas aeruginosa [13]): 6.57 µM
Activity (Pseudomonas aeruginosa [14]): Dose-dependent effect
Activity [15]: Dose-dependent effect
inhibition (Pseudomonas aeruginosa [16]): Dose-dependent effect
inhibition at 2.5 µM (Pseudomonas aeruginosa [17]): 21.3%
